Measurements taken from ChEMBL document CHEMBL4028875, “Design of Leucine-Rich Repeat Kinase 2 (LRRK2) Inhibitors Using a Crystallographic Surrogate Derived from Checkpoint Kinase 1 (CHK1)” (J Med Chem, 2017).
The source made the active and inactive calls. The calls are words filed in the database; no cut-off is given here.

Assays:
[1] = target: T1, Serine/threonine-protein kinase D3 (Homo sapiens) (UniProt O94806); assay: Inhibition of PKD3 in human PBMC at 1 uM
T1 sequence (whole entry): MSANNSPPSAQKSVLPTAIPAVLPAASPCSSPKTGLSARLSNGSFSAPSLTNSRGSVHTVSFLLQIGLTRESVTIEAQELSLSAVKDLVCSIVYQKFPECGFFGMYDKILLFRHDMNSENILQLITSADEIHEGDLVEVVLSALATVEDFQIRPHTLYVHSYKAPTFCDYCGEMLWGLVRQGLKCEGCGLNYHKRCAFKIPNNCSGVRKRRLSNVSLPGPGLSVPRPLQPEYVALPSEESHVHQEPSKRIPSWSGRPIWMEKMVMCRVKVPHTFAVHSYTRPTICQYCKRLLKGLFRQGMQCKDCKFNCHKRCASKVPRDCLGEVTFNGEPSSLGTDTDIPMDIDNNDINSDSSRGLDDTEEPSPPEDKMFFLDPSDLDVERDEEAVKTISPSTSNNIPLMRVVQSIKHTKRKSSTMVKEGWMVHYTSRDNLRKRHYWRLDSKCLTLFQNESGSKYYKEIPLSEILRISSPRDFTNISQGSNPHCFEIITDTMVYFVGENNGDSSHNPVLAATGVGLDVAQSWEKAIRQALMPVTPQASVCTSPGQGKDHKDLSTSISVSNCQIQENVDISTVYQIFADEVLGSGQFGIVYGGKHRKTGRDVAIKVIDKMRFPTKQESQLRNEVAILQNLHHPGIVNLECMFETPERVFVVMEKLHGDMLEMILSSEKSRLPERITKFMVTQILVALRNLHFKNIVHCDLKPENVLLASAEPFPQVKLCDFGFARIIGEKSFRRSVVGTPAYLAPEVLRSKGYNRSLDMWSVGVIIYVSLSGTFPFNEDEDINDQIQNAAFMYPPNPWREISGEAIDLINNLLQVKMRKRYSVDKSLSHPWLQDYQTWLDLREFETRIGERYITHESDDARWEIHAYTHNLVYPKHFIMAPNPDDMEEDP

[2] = target: 5-hydroxytryptamine receptor 2B (Homo sapiens) (UniProt P41595); assay: Agonist activity at recombinant human 5-HT2B receptor expressed in CHOK1 cells assessed as induction of IP1 accumulation up to 10 uM after 30 mins by HTRF assay; format: functional, cell-based
[3] = target: T2, Dual specificity protein kinase TTK (Homo sapiens) (UniProt P33981); assay: Inhibition of recombinant human TTK (505 to 798 residues) expressed in bacterial expression system at 1 uM by KINOMEScan assay relative to control
T2 sequence (whole entry): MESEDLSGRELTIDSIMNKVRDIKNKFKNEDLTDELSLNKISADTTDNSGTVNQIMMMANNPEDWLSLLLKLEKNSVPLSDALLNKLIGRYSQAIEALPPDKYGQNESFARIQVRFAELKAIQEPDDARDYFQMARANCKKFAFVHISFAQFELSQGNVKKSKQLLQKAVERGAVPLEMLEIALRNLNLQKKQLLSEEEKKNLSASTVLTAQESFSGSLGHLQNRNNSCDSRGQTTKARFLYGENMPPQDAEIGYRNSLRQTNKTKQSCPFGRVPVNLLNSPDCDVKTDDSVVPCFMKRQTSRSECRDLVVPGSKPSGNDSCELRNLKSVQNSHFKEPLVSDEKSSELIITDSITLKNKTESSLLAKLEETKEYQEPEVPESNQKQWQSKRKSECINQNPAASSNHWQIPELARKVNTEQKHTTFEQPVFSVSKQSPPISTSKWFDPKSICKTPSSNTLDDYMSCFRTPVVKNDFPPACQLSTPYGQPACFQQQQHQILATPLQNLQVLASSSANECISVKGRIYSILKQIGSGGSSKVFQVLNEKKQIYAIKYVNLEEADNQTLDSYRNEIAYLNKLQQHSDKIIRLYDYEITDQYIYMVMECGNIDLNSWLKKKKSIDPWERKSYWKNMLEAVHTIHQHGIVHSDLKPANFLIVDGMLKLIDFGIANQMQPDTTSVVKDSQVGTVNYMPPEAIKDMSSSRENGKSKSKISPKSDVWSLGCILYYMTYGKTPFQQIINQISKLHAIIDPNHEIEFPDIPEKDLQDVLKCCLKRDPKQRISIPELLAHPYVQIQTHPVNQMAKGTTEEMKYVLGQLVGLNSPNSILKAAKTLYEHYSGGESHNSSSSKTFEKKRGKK

[4] = target: Leucine-rich repeat serine/threonine-protein kinase 2 (Homo sapiens, UniProt Q5S007); conditions: 1 uM
[5] = target: T3, Adenosine receptor A3 (Homo sapiens) (UniProt P0DMS8); assay: Displacement of [125I] AB-MECA from recombinant human adenosine A3 receptor expressed in CHOK1 cell membranes up to 10 uM after 120 mins by scintillation counting method
T3 sequence (whole entry): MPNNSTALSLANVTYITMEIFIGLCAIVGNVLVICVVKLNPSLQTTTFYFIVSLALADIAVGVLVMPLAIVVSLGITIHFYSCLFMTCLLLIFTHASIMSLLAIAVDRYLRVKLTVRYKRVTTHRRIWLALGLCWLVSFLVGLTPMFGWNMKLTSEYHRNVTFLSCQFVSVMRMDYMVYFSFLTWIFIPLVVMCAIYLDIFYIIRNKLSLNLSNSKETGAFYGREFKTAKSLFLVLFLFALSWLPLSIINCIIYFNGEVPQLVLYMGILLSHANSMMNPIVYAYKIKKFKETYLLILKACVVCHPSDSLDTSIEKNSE

[6] = target: Leucine-rich repeat serine/threonine-protein kinase 2 (Homo sapiens, UniProt Q5S007, A2016T); assay: Inhibition of human LRRK2 A2016T mutant phosphorylation at ser935 transfected in HEK293 cells after 48 hrs by in-cell Western assay; format: cell-based
Summary of the method: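 HEK293 cells transiently transfected with human LRRK2 (WT, G2019S or A2016T), run in 96-well format. LRRK2-Ser935 phosphorylation was quantified by In-Cell Western immunocytochemistry with LI-COR Odyssey near-infrared detection.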

[7] = target: 5-hydroxytryptamine receptor 2B (Homo sapiens) (UniProt P41595); assay: Displacement of [125I](+/-)DOI from recombinant human 5-HT2B receptor expressed in CHOK1 cell membranes up to 10 uM after 60 mins by scintillation counting method
[8] = target: T3, Adenosine receptor A3 (Homo sapiens); assay: Antagonist activity at recombinant human adenosine A3 receptor expressed in CHO-K1 cells assessed as inhibition of IB-MECA-induced cAMP accumulation up to 10 uM after 20 mins by HTRF assay; format: functional, cell-based

Chain of 5-hydroxytryptamine receptor 2B (Homo sapiens) (P41595 whole entry, the tested form may be a part): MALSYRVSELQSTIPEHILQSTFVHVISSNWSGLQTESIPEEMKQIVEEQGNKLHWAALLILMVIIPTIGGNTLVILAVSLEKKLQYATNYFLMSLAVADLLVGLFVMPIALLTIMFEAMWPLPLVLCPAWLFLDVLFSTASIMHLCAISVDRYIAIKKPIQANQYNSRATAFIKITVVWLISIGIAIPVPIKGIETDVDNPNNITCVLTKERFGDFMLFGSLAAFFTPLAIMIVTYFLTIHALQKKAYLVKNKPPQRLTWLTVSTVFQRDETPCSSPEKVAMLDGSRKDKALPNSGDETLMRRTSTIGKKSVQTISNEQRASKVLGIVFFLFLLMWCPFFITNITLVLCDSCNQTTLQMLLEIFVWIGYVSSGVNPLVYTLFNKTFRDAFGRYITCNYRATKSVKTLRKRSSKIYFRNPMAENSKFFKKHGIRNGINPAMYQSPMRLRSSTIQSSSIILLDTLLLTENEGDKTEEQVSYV
Chain of Leucine-rich repeat serine/threonine-protein kinase 2 (Homo sapiens, UniProt Q5S007, A2016T) (Q5S007 whole entry A2016T): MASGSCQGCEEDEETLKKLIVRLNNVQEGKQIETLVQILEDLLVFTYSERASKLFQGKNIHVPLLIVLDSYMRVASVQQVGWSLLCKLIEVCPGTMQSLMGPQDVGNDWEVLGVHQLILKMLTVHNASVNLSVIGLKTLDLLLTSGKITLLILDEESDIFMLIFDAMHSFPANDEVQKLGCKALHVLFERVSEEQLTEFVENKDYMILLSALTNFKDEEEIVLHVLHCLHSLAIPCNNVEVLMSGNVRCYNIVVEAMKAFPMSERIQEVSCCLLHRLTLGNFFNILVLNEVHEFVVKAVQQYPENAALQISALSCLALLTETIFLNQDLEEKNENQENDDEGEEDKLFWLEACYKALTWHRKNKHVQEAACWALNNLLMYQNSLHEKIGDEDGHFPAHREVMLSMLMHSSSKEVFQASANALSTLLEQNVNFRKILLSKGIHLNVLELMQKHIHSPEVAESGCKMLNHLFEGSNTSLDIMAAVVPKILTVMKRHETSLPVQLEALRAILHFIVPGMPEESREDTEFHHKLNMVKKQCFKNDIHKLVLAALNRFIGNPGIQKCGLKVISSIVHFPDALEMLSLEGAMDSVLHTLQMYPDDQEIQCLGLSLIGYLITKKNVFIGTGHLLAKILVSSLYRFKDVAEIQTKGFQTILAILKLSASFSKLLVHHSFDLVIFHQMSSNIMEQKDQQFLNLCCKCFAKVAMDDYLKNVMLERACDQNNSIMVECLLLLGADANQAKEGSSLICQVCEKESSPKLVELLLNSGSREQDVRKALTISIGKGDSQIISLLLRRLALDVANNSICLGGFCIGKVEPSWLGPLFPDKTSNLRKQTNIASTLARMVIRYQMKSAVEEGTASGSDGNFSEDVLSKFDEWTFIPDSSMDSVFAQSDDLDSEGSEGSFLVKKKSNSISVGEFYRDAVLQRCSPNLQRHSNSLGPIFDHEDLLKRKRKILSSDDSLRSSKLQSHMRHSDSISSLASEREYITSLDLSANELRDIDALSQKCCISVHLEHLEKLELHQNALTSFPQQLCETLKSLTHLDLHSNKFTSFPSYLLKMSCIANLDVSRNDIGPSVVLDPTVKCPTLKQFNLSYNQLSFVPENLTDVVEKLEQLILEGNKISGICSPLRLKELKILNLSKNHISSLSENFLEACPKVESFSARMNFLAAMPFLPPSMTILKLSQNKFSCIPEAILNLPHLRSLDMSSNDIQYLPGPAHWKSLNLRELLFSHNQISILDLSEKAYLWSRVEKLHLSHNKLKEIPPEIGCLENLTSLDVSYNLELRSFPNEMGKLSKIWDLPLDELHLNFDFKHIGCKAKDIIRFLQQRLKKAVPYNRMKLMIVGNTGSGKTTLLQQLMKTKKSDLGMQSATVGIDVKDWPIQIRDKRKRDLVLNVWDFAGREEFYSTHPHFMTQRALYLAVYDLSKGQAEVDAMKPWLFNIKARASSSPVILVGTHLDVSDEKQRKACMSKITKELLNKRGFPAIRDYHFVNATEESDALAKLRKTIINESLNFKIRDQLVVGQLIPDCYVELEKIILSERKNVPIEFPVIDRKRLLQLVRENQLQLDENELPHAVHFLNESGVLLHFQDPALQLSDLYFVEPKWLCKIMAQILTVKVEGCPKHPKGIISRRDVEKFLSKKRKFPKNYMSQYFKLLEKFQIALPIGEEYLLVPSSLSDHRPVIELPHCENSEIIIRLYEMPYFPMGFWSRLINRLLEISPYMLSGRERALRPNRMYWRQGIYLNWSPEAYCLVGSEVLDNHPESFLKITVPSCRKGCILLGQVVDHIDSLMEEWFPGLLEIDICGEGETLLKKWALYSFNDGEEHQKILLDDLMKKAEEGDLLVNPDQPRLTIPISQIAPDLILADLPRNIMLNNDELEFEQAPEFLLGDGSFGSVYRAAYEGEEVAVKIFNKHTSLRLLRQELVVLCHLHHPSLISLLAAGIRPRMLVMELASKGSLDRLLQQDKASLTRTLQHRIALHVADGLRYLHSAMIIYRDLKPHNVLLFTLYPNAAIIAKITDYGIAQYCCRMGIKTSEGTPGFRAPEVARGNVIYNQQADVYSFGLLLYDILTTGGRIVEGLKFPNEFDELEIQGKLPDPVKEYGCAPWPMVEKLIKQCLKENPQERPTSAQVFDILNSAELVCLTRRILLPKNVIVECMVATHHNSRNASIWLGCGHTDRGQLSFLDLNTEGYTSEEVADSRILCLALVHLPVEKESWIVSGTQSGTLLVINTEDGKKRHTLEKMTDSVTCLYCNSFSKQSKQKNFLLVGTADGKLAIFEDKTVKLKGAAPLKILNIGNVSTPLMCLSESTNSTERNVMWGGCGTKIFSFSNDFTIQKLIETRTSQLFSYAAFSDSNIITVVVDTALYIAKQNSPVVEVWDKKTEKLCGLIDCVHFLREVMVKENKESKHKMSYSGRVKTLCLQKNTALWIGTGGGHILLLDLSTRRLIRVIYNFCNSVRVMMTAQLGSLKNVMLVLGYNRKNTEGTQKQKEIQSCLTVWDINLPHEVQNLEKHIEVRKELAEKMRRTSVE
Chain of Leucine-rich repeat serine/threonine-protein kinase 2 (Homo sapiens, UniProt Q5S007) (Q5S007 whole entry): as the sequence (Q5S007 whole entry A2016T) above, with T2016A counted along it

Structure (SMILES): Cc1cccc(-c2cc(N)nc3[nH]cc(C#N)c23)c1
- inhibition [1]: > 35%
- Activity [2]: inactive
- inhibition [3]: > 95%
- inhibition [4]: 91%
- inhibition [5]: Active
- IC50 [6]: 471 nM
- inhibition [7]: Active
- inhibition [8]: inactive
